# Experimental data: ChEMBL document CHEMBL1153726, “Synthesis and anticancer activity of sclerophytin-inspired hydroisobenzofurans” (Bioorg Med Chem Lett, 2009)
# What was measured:
# Format in all cases: functional
# TK-10 = assay: Growth inhibition of human TK10 cells at 1 uM after 96 hrs by MTT assay; set-up: scale not given: the % may be the effect or the level left
# SN12C [1] = assay: Growth inhibition of human SN12C cells after 96 hrs by MTT assay
# Procedure, shortened: (§1)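 Tested in the NCI 60-cell-line panel in five-dose format; GI50 and LC50 values reported for each cell line.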
# SK-MEL-28 [2] = assay: Growth inhibition of human SK-MEL-28 cells at 1 uM after 96 hrs by MTT assay; set-up: scale not given: the % may be the effect or the level left
# OVCAR-8 = assay: Growth inhibition of human OVCAR8 cells at 10 nM after 96 hrs by MTT assay; set-up: scale not given: the % may be the effect or the level left
# EKVX [3] = assay: Growth inhibition of human EKVX cells after 96 hrs by MTT assay
# Procedure, shortened: (§2)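 Run in the NCI 60 human tumour cell line panel as a five-dose assay. GI50 and LC50 were reported for each cell line.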
# MDA-MB-435 = assay: Growth inhibition of human MDA-MB-435 cells at 1 uM after 96 hrs by MTT assay; set-up: scale not given: the % may be the effect or the level left
# UACC-62 = assay: Growth inhibition of human UACC62 cells at 10 nM after 96 hrs by MTT assay; set-up: scale not given: the % may be the effect or the level left
# SN12C [4] = assay: Growth inhibition of human SN12C cells at 10 nM after 96 hrs by MTT assay; set-up: scale not given: the % may be the effect or the level left
# RXF 393 [5] = assay: Growth inhibition of human RXF393 cells at 10 nM after 96 hrs by MTT assay; set-up: scale not given: the % may be the effect or the level left
# MOLT-4 [6] = assay: Growth inhibition of human MOLT4 cells at 100 nM after 96 hrs by MTT assay; set-up: scale not given: the % may be the effect or the level left
# SR = assay: Growth inhibition of human SR cells at 100 nM after 96 hrs by MTT assay; set-up: scale not given: the % may be the effect or the level left
# 786-0 = assay: Growth inhibition of human 786-0 cells at 100 nM after 96 hrs by MTT assay; set-up: scale not given: the % may be the effect or the level left
# HCC 2998 [7] = assay: Growth inhibition of human HCC2998 cells at 100 nM after 96 hrs by MTT assay; set-up: scale not given: the % may be the effect or the level left
# A549 [8] = assay: Growth inhibition of human A549 cells at 1 uM after 96 hrs by MTT assay; set-up: scale not given: the % may be the effect or the level left
# SW-620 [9] = assay: Growth inhibition of human SW620 cells at 10 nM after 96 hrs by MTT assay; set-up: scale not given: the % may be the effect or the level left
# HL-60(TB) = assay: Growth inhibition of human HL-60(TB) cells at 100 nM after 96 hrs by MTT assay; set-up: scale not given: the % may be the effect or the level left
# NCI-H226 = assay: Growth inhibition of human NCI-H226 cells at 100 nM after 96 hrs by MTT assay; set-up: scale not given: the % may be the effect or the level left
# HCC 2998 [10] = assay: Growth inhibition of human HCC2998 cells at 10 uM after 96 hrs by MTT assay; set-up: scale not given: the % may be the effect or the level left
# PC-3 [11] = assay: Growth inhibition of human PC3 cells at 1 uM after 96 hrs by MTT assay; set-up: scale not given: the % may be the effect or the level left
# NCI-H23 = assay: Growth inhibition of human NCI-H23 cells at 100 nM after 96 hrs by MTT assay; set-up: scale not given: the % may be the effect or the level left
# PC-3 [12] = assay: Growth inhibition of human PC3 cells at 1 nM after 96 hrs by MTT assay; set-up: scale not given: the % may be the effect or the level left
# EKVX [13] = assay: Growth inhibition of human EKVX cells at 1 uM after 96 hrs by MTT assay; set-up: scale not given: the % may be the effect or the level left
# HCT-15 = assay: Growth inhibition of human HCT15 cells at 1 nM after 96 hrs by MTT assay; set-up: scale not given: the % may be the effect or the level left
# SK-MEL-2 [14] = assay: Growth inhibition of human SK-MEL-2 cells at 1 nM after 96 hrs by MTT assay; set-up: scale not given: the % may be the effect or the level left
# SW-620 [15] = assay: Growth inhibition of human SW620 cells at 1 nM after 96 hrs by MTT assay; set-up: scale not given: the % may be the effect or the level left
# NCI-H322M [16] = assay: Growth inhibition of human NCI-H322M cells at 10 uM after 96 hrs by MTT assay; set-up: scale not given: the % may be the effect or the level left
# SF-539 = assay: Growth inhibition of human SF539 cells at 10 nM after 96 hrs by MTT assay; set-up: scale not given: the % may be the effect or the level left
# PC-3 [17] = assay: Growth inhibition of human PC3 cells at 10 uM after 96 hrs by MTT assay; set-up: scale not given: the % may be the effect or the level left
# NCI-H322M [18] = assay: Growth inhibition of human NCI-H322M cells at 100 nM after 96 hrs by MTT assay; set-up: scale not given: the % may be the effect or the level left
# RXF 393 [19] = assay: Growth inhibition of human RXF393 cells at 100 nM after 96 hrs by MTT assay; set-up: scale not given: the % may be the effect or the level left
# A549 [20] = assay: Growth inhibition of human A549 cells at 10 nM after 96 hrs by MTT assay; set-up: scale not given: the % may be the effect or the level left
# SN12C [21] = assay: Growth inhibition of human SN12C cells at 100 nM after 96 hrs by MTT assay; set-up: scale not given: the % may be the effect or the level left
# M14 = assay: Growth inhibition of human M14 cells at 100 nM after 96 hrs by MTT assay; set-up: scale not given: the % may be the effect or the level left
# MCF7 = assay: Growth inhibition of human MCF7 cells after 96 hrs by MTT assay; conditions: MCF7, 96 h; procedure, shortened: as §2
# NCI-H460 = assay: Growth inhibition of human NCI-H460 cells at 10 nM after 96 hrs by MTT assay; set-up: scale not given: the % may be the effect or the level left
# T47D = assay: Growth inhibition of human T47D cells at 100 nM after 96 hrs by MTT assay; set-up: scale not given: the % may be the effect or the level left
# SNB-75 = assay: Growth inhibition of human SNB75 cells after 96 hrs by MTT assay; conditions: SNB-75, 96 h; procedure, shortened: as §1
# A549 [22] = assay: Growth inhibition of human A549 cells at 10 uM after 96 hrs by MTT assay; set-up: scale not given: the % may be the effect or the level left
# SK-MEL-5 [23] = assay: Growth inhibition of human SK-MEL-5 cells at 10 nM after 96 hrs by MTT assay; set-up: scale not given: the % may be the effect or the level left
# HCT-116 = assay: Growth inhibition of human HCT116 cells at 1 nM after 96 hrs by MTT assay; set-up: scale not given: the % may be the effect or the level left
# SK-MEL-5 [24] = assay: Growth inhibition of human SK-MEL-5 cells after 96 hrs by MTT assay; conditions: SK-MEL-5, 96 h; procedure, shortened: as §1
# MOLT-4 [25] = assay: Growth inhibition of human MOLT4 cells at 1 nM after 96 hrs by MTT assay; set-up: scale not given: the % may be the effect or the level left
# SK-MEL-28 [26] = assay: Growth inhibition of human SK-MEL-28 cells at 10 nM after 96 hrs by MTT assay; set-up: scale not given: the % may be the effect or the level left
# SK-MEL-2 [27] = assay: Growth inhibition of human SK-MEL-2 cells at 10 uM after 96 hrs by MTT assay; set-up: scale not given: the % may be the effect or the level left
# K562 = assay: Growth inhibition of human K562 cells at 1 uM after 96 hrs by MTT assay; set-up: scale not given: the % may be the effect or the level left
# [28] = read-out: LC50 (the source's name)
# [29] = read-out: Log10GI50 (converted)
# [30] = read-out: Log10LC50 (converted)
compound,measurement,setting,value
C=C(C)[C@H]1CC=C(C)C2=CO[C@@H](c3ccccc3F)[C@@H]21,Activity,TK-10,48%
same,GI50,SN12C [1]; read-out: GI50,6.63 µM
same,CC50,SN12C [1]; [28],45.9 µM
same,GI50,SN12C [1]; [29],6.61 µM
same,CC50,SN12C [1]; [30],45.7 µM
same,TGI,SN12C [1]; read-out: Log10TGI (converted),20.4 µM
same,TGI,SN12C [1]; read-out: TGI,20.3 µM
same,Activity,SK-MEL-28 [2],53%
same,Activity,OVCAR-8,97%
same,GI50,EKVX [3]; read-out: GI50,3.37 µM
same,CC50,EKVX [3]; [28],80.3 µM
same,GI50,EKVX [3]; [29],3.39 µM
same,CC50,EKVX [3]; [30],79.4 µM
same,TGI,EKVX [3]; read-out: Log10TGI (converted),19.5 µM
same,TGI,EKVX [3]; read-out: TGI,19.4 µM
same,Activity,MDA-MB-435,4%
same,Activity,UACC-62,81%
same,Activity,SN12C [4],87%
same,Activity,RXF 393 [5],85%
same,Activity,MOLT-4 [6],81%
same,Activity,SR,47%
same,Activity,786-0,89%
same,Activity,HCC 2998 [7],97%
same,Activity,A549 [8],38%
same,Activity,SW-620 [9],97%
same,Activity,HL-60(TB),92%
same,Activity,NCI-H226,75%
same,Activity,HCC 2998 [10],115.46%
same,Activity,PC-3 [11],20%
same,Activity,NCI-H23,85%
same,Activity,PC-3 [12],95%
same,Activity,EKVX [13],23%
same,Activity,HCT-15,94%
same,Activity,SK-MEL-2 [14],88%
same,Activity,SW-620 [15],96%
same,Activity,NCI-H322M [16],120.7%
same,Activity,SF-539,90%
same,Activity,PC-3 [17],22.47%
same,Activity,NCI-H322M [18],79%
same,Activity,RXF 393 [19],84%
same,Activity,A549 [20],89%
same,Activity,SN12C [21],79%
same,Activity,M14,80%
same,GI50,MCF7; read-out: GI50,3.77 µM
same,CC50,MCF7; [28],63.9 µM
same,GI50,MCF7; [29],3.8 µM
same,CC50,MCF7; [30],64.6 µM
same,TGI,MCF7; read-out: Log10TGI (converted),18.6 µM
same,TGI,MCF7; read-out: TGI,18.8 µM
same,Activity,NCI-H460,97%
same,Activity,T47D,76%
same,GI50,SNB-75; read-out: GI50,4.94 µM
same,LC50,SNB-75; read-out: LC50,56.9 µM
same,GI50,SNB-75; [29],4.9 µM
same,LC50,SNB-75; [30],57.5 µM
same,TGI,SNB-75; read-out: Log10TGI (converted),20.4 µM
same,TGI,SNB-75; read-out: TGI,20.5 µM
same,Activity,A549 [22],71.63%
same,Activity,SK-MEL-5 [23],88%
same,Activity,HCT-116,102%
same,GI50,SK-MEL-5 [24]; read-out: GI50,2.48 µM
same,CC50,SK-MEL-5 [24]; [28],38.6 µM
same,GI50,SK-MEL-5 [24]; [29],2.51 µM
same,CC50,SK-MEL-5 [24]; [30],38.9 µM
same,TGI,SK-MEL-5 [24]; read-out: Log10TGI (converted),14.8 µM
same,TGI,SK-MEL-5 [24]; read-out: TGI,14.9 µM
same,Activity,MOLT-4 [25],106%
same,Activity,SK-MEL-28 [26],93%
same,Activity,SK-MEL-2 [27],71.47%
same,Activity,K562,10%
